Measured values taken from ChEMBL document CHEMBL3271979, “Inhibition of solid tumors by nitrosoureas. 1. Lewis lung carcinoma” (1977).
Active and inactive are the calls of the source. No cut-off for these calls is given here.

Tests used:
[1] = Antitumor activity against mouse early Lewis lung carcinoma allografted in BDF1 mouse assessed as increase in host life span at 21 mg/kg, ip administered as single dose on 1 or 2 days post-tumor implantation; assay type: functional; settings: route intraperitoneal
Outline: (§1)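 BDF1 mice (C57Blk/6 × DBA/2) implanted sc by trocar with ~40 mg Lewis lung tumor fragments from bacteriologically sterile donor tumors. Single ip dose on day 1 or 2, as a solution or suspension in water (CMC or gum acacia) or saline (HPC or Tween 80). Read-out is […]. Same-dose toxicity controls were run in nontumor-bearing mice.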

[2] = Antitumor activity against mouse early Lewis lung carcinoma allografted in BDF1 mouse assessed as increase in host life span at 48 mg/kg, ip administered as single dose on 1 or 2 days post-tumor implantation; assay type: functional; settings: route intraperitoneal; outline: as §1
[3] = Antitumor activity against mouse early Lewis lung carcinoma allografted in BDF1 mouse assessed as time delay in tumor growth at 21 mg/kg, ip administered as single dose on 1 or 2 days post-tumor implantation; assay type: functional; settings: route intraperitoneal
Outline: (§2)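 BDF1 mice (C57Blk/6 × DBA/2) implanted sc by trocar with ~40 mg Lewis lung tumor fragments from bacteriologically sterile donors. A single ip dose was given on day 1 or 2, as a solution or suspension in water or saline with suspending agent, at ≤0.5 ml. Tumors were measured by caliper at least twice weekly, with weight = ab²/2. Delay was taken as the days for the tumor to reach 1 g.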

[4] = system: Mus musculus; experiment: Antitumor activity against mouse advanced Lewis lung carcinoma allografted in BDF1 mouse assessed as complete regression of established tumor at 48 mg/kg, ip administered as single dose on 7th day post-tumor implantation; assay type: functional, organism-based; parameters: dose 48 mg/kg
Outline: (§3)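 BDF1 mice (C57Blk/6 × DBA/2) implanted sc by trocar with Lewis lung tumor fragments of about 40 mg, taken only from bacteriologically sterile donor tumors. Mice bearing tumors of about 400 mg (day 6-7) were selected. Each received a single ip dose on day 7, at or below the LD10 in normal mice. Groups were of 10 mice. Tumor weight was taken from calipers as w = ab²/2, measured at least twice weekly. Matched non-tumor mice served as toxicity controls.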

[5] = system: Mus musculus; experiment: Antitumor activity against mouse advanced Lewis lung carcinoma allografted in BDF1 mouse assessed as complete regression of established tumor at 21 mg/kg, ip administered as single dose on 7th day post-tumor implantation; assay type: functional, organism-based; parameters: dose 21 mg/kg; outline: as §3
[6] = system: Mus musculus; experiment: Antitumor activity against mouse advanced Lewis lung carcinoma allografted in BDF1 mouse assessed as disease cure at 32 mg/kg, ip administered as single dose on 7th day post-tumor implantation measured for 80 days post-drug treatment; assay type: functional, organism-based; parameters: dose 32 mg/kg; outline: as §3
[7] = system: Mus musculus; experiment: Antitumor activity against mouse advanced Lewis lung carcinoma allografted in BDF1 mouse assessed as disease cure at 21 mg/kg, ip administered as single dose on 7th day post-tumor implantation measured for 80 days post-drug treatment; assay type: functional, organism-based; parameters: dose 21 mg/kg; outline: as §3
[8] = system: Mus musculus; experiment: Antitumor activity against mouse advanced Lewis lung carcinoma allografted in BDF1 mouse assessed as disease cure at 48 mg/kg, ip administered as single dose on 7th day post-tumor implantation measured for 80 days post-drug treatment; assay type: functional, organism-based; parameters: dose 48 mg/kg; outline: as §3
[9] = Antitumor activity against mouse advanced Lewis lung carcinoma allografted in BDF1 mouse assessed as increase in host life span at 21 mg/kg, ip administered as single dose on 7th day post-tumor implantation; assay type: functional; settings: route intraperitoneal
Outline: (§4)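 BDF1 mice (C57Blk/6 × DBA/2) implanted sc by trocar with about 40 mg Lewis lung tumor fragments from bacteriologically sterile donors. Advanced-disease groups held tumors of about 400 mg by day 6-7, sized by caliper (w = ab²/2). Single ip injection on day 7, in water or saline vehicle, at or below the LD10 in normal mice. Tumors measured at least twice weekly.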

[10] = Antitumor activity against mouse advanced Lewis lung carcinoma allografted in BDF1 mouse assessed as increase in host life span at 48 mg/kg, ip administered as single dose on 7th day post-tumor implantation; assay type: functional; settings: route intraperitoneal; outline: as §4
[11] = system: Mus musculus; experiment: Antitumor activity against mouse advanced Lewis lung carcinoma allografted in BDF1 mouse assessed as complete regression of established tumor at 32 mg/kg, ip administered as single dose on 7th day post-tumor implantation; assay type: functional, organism-based; parameters: dose 32 mg/kg; outline: as §4
[12] = Antitumor activity against mouse advanced Lewis lung carcinoma allografted in BDF1 mouse assessed as increase in host life span at 32 mg/kg, ip administered as single dose on 7th day post-tumor implantation; assay type: functional; settings: route intraperitoneal; outline: as §4
[13] = Antitumor activity against mouse early Lewis lung carcinoma allografted in BDF1 mouse assessed as time delay in tumor growth at 48 mg/kg, ip administered as single dose on 1 or 2 days post-tumor implantation; assay type: functional; settings: route intraperitoneal; outline: as §2
[14] = system: Mus musculus; experiment: Antitumor activity against mouse advanced Lewis lung carcinoma allografted in ip dosed BDF1 mouse assessed as complete regression of established tumor administered as single dose on day 6 or 7 post-tumor implantation; assay type: functional, organism-based; outline: as §3
[15] = system: Mus musculus; experiment: Antitumor activity against mouse advanced Lewis lung carcinoma allografted in ip dosed BDF1 mouse assessed as disease cure administered as single dose on day 6 or 7 post-tumor implantation; assay type: functional, organism-based; outline: as §3
[16] = Antitumor activity against mouse advanced Lewis lung carcinoma allografted in ip dosed BDF1 mouse assessed as increase in host lifespan administered as single dose on day 6 or 7 post-tumor implantation; assay type: functional
Outline: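 Advanced Lewis lung model: about 40 mg fragments implanted sc by trocar into BDF1 mice, and mice with tumors of about 400 mg (day 6-7) selected. Tumor weight from calipers, w = ab²/2. Agent given as one ip dose in distilled water or physiological saline. Nontumor-bearing mice received matching doses as toxicity controls.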

[17] = Antitumor activity against mouse early Lewis lung carcinoma allografted in BDF1 mouse assessed as increase in host life span at 38 mg/kg, ip administered as single dose on 1 or 2 days post-tumor implantation; assay type: functional; settings: route intraperitoneal; outline: as §1
[18] = Antitumor activity against mouse early Lewis lung carcinoma allografted in BDF1 mouse assessed as increase in host life span at 25 mg/kg, ip administered as single dose on 1 or 2 days post-tumor implantation; assay type: functional; settings: route intraperitoneal; outline: as §1
[19] = Antitumor activity against mouse early Lewis lung carcinoma allografted in BDF1 mouse assessed as time delay in tumor growth at 38 mg/kg, ip administered as single dose on 1 or 2 days post-tumor implantation; assay type: functional; settings: route intraperitoneal; outline: as §2
[20] = Antitumor activity against mouse early Lewis lung carcinoma allografted in BDF1 mouse assessed as time delay in tumor growth at 25 mg/kg, ip administered as single dose on 1 or 2 days post-tumor implantation; assay type: functional; settings: route intraperitoneal; outline: as §2
[21] = Antitumor activity against mouse early Lewis lung carcinoma allografted in ip dosed BDF1 mouse assessed as disease cure administered as single dose on 1 or 2 days post-tumor implantation measured for 80 days post-drug treatment; assay type: functional
Outline: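 BDF1 mice implanted sc by trocar with ~40 mg Lewis lung fragments from sterile donor tumors. A single ip dose was given on day 1 or 2 after implant, in water or saline vehicle. Cures were scored in animals observed for at least 80 days after treatment. Drug-toxicity controls were matched non-tumor-bearing mice monitored for body weight and deaths.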

[22] = Ratio of ED50 for antitumor activity against mouse L1210 cells allografted in ip dosed mouse to LD10 for mouse
[23] = Antitumor activity against mouse early Lewis lung carcinoma allografted in BDF1 mouse assessed as increase in host life span at 113 mg/kg, ip administered as single dose on 1 or 2 days post-tumor implantation; assay type: functional; settings: route intraperitoneal
Outline: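 Early disease: BDF1 mice carrying sc trocar implants of about 40 mg Lewis lung fragments. One ip dose given on day 1 or 2 after implant, in distilled water or saline, at ≤0.5 ml. Endpoints were % increase in life-span of dying animals and delay in days for the primary tumor to reach 1 g. Untreated controls served as reference.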

[24] = Antitumor activity against mouse early Lewis lung carcinoma allografted in BDF1 mouse assessed as increase in host life span at 50 mg/kg, ip administered as single dose on 1 or 2 days post-tumor implantation; assay type: functional; settings: route intraperitoneal; outline: as §1
[25] = Antitumor activity against mouse early Lewis lung carcinoma allografted in BDF1 mouse assessed as time delay in tumor growth at 113 mg/kg, ip administered as single dose on 1 or 2 days post-tumor implantation; assay type: functional; settings: route intraperitoneal
Outline: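 Sc trocar implants of about 40 mg Lewis lung fragments in BDF1 mice. A single ip injection was given on day 1 or 2, in water or physiological saline, at ≤0.5 ml. Tumor size came from caliper length and width as w = ab²/2, measured at least twice weekly. Growth delay is the extra days taken to reach 1 g, compared with untreated controls.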

[26] = Antitumor activity against mouse early Lewis lung carcinoma allografted in BDF1 mouse assessed as time delay in tumor growth at 50 mg/kg, ip administered as single dose on 1 or 2 days post-tumor implantation; assay type: functional; settings: route intraperitoneal; outline: as §2

For `CC(=O)OC[C@H]1CC[C@H](NC(=O)N(CCF)N=O)CC1`, the ILS at 21 mg/kg [1] was 24%, the ILS at 48 mg/kg [2] was 7% and the Time [3] was 1.3 days. For the same compound, the inhibition [4] was “inactive”, the inhibition [5] was “inactive” and the Activity [6] was “inactive”. For the same compound, the Activity [7] was “inactive”, the Activity [8] was “inactive” and the ILS at 21 mg/kg [9] was 26%. The ILS at 48 mg/kg [10] was 26%, the inhibition [11] was “inactive” and the ILS at 32 mg/kg [12] was 13%. For the same compound, the Time [13] was 12 days, the inhibition [14] was “inactive” and the Activity [15] was “inactive”. For the same compound, the ILS [16] was over 25%.
For `O=NN(CCCl)C(=O)N[C@H]1CC[C@@H](CC(=O)O)CC1`, the ILS at 38 mg/kg [17] was 42%, the ILS at 25 mg/kg [18] was 59% and the Time [19] was 9.2 days. For the same compound, the Time [20] was 8.2 days, the Activity [21] was over 50% and the Ratio [22] was 0.4. The inhibition [14] was “inactive” and the ILS [16] was under 25%.
Work on `C[C@@H]1CCC[C@@H](NC(=O)N(CCCl)N=O)C1` (relative stereo) yielded an ILS at 113 mg/kg [23] of 50%, an ILS at 50 mg/kg [24] of 47% and a Time [25] of 6.1 days. The Time [26] was 4 days, the Activity [21] was 10% and the Ratio [22] was 0.4. For the same compound, the inhibition [14] was “inactive” and the ILS [16] was under 25%.
